The text below walks through data of PubChem BioAssay AID638 (SRMLSC, 2007).

Hit rate of the full screen: of about 1,300 compounds, about 65 (5%) were called active. These entries were drawn from the full list. Potency and affinity values are given separately. Values without a mark were called inactive.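 The calls were made as follows: active = growth inhibition reaching a set limit at one or more tested doses; inactive = the rest.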

The test is described as follows: wild-type E. coli BW25113 antibacterial activity – OD615, dose response (AID 638). The conditions noted are these: at 100 µM (top of the series) unless noted. The gist of the method:
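Material – E. coli BW25113 wild type · Medium – Kanamycin-supplemented LB broth · Doses – compound dilution series for dose-response · Incubation – 20 h compound exposure, 37 °C · Technique – optical density (absorbance) at 615 nm · Read-out basis – IC50 from 4-parameter logistic, bounds fixed 0–100% · Control set – chloramphenicol at 30 µM final as inhibition control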
Take `N#CC1=C(SCC(=O)c2cc3ccccc3oc2=O)NC(=O)C(C#N)C12CCCC2` (stereo not drawn): the growth inhibition is 14.3%.

For `N=c1n(CCN2CCOCC2)c2ccccc2n1CC(=O)c1ccc(Cl)c(Cl)c1`, the growth inhibition was -3.82%.

For `O=C(Nc1ccc(S(=O)(=O)N2CCCc3ccccc32)cc1)C1CCCO1` (stereo not drawn), the growth inhibition was -2.99%. Consider `C=C(C)COc1ccc(-c2n[nH]c(C)c2-c2ccccc2)c(O)c1`, for which the growth inhibition was 20.5% (active). Under `CCOC(=O)c1cn(CC)c2cc(N3CCCCC3)c(F)cc2c1=O` stands -6.06%; under `CCN(CC)c1ccc(C(=O)Nc2cccc(F)c2)cc1`, 0.51%. For the compound `N#Cc1cn(CCOc2ccccc2F)c2ccccc12`, the growth inhibition was -0.93%. Under `C=CCn1c(NC(C)c2cc(Cl)ccc2O)nc2ccccc21` (stereo not drawn) stands 13.7%. In the case of `O=C(Nc1ccc(Cl)cc1)N(Cc1cccs1)Cc1cccs1` it was -8.41%; in that of `Cc1ccc(NC(=O)N2CCC(c3nc4c(nnn4Cc4cccc(Cl)c4)c(=O)[nH]3)CC2)cc1`, -0.39%. On to `CCOC(=O)c1cn(CC)c2cc(N3CCSCC3)c(F)cc2c1=O`, for which the growth inhibition was 10.1%. Turning to `CCn1cc(C(=O)O)c(=O)c2cnc(N3CCN(C(=O)Nc4ccccc4)CC3)nc21`, the growth inhibition is 5.93%. In the case of `O=C(NCc1ccco1)C(c1cccs1)N(C(=O)C1COc2ccccc2O1)c1cccc(O)c1` (stereo not drawn), the growth inhibition was 1.03%. Consider `N#Cc1c(NC(=O)c2ccc(Br)o2)n(-c2ccccc2)c2nc3ccccc3nc12`, for which the growth inhibition is -13.4%. Under `CCCCCc1cc(O)c2c(C)cc(=O)oc2c1` stands 7.24%. In the case of `O=c1c2ccccc2nc(SCc2cn3ccsc3n2)n1-c1ccccc1F` it was -8.01%. In the case of `CCc1cc2c3c(c(=O)oc2cc1O)CCCC3` it was -5.58%.

As for `Cc1cc2n(n1)C(c1ccc3c(c1)OCO3)Nc1c(C)cccc1-2` (stereo not drawn), the growth inhibition is -5.6%. Under `CCCCOc1ccc(S(=O)(=O)N2CCCCCC2)cc1` stands 6.59%; under `O=C(COn1nnc2ccc(C(F)(F)F)cc21)Nc1nnc(-c2ccccc2)o1`, -3.92%. In the case of `Cc1ccc(NC(=O)c2nnn(-c3cc(C)cc(C)c3)c2N)cc1` it was -3.73%; in that of `Fc1ccc(-n2c(Cc3ccccc3)nnc2SCc2nc(-c3cccs3)no2)cc1`, -13.2%; in that of `COC(=O)c1c(NC(=O)Cc2cccs2)sc2c1CCCC2`, 2.67%. On to `Clc1ccc(OCCn2ccnc2)c2ccccc12`, for which the growth inhibition was 12.7% [at 50 µM]. As for `COc1ccccc1OCC(=O)N(Cc1nc(-c2ccccc2)no1)C1CCCCC1`, the growth inhibition is -2.24%. Under `COCc1cc(C)nc2sc3c(=O)oc(C)nc3c12` stands 10.4%; under `O=C(Nc1nnc(-c2cccs2)o1)c1cccc(Oc2ccccc2)c1`, 12.7%. In the case of `COC(=O)c1ccsc1NC(=O)CN1CCN(c2ccc(F)cc2)CC1` it was -9.19%; in that of `N#Cc1nc(Cc2cccc3ccccc23)oc1NCCCn1ccnc1`, 2.47%. With `CC1CCCCC1n1c(=S)[nH]c2ccccc2c1=O` (stereo not drawn), the growth inhibition is -0.57%. Consider `COC(=O)c1c(NC(=O)CCc2ccc(C)o2)sc(C)c1C`, for which the growth inhibition is 3.59%. Take `CC1=CCC(COC(=O)Nc2ccccc2)CC1` (stereo not drawn): the growth inhibition was 10.3%. In the case of `COc1ccccc1N1CCN(Cc2nc(N)nc(Nc3ccc(C)c(Cl)c3)n2)CC1` it was 8.69%. For `CCn1c(Cn2nnc(-c3ccccc3)n2)nnc1SCc1ccc(Cl)c(Cl)c1`, the growth inhibition is -0.33%. In the case of `COc1ccccc1N1CCN(C(=O)c2cc(-c3ccc(C)cc3)on2)CC1`, the growth inhibition is -0.92%. Consider `O=C(CS(=O)(=O)c1ccccc1)Nc1nc(-c2ccccc2)cs1`, for which the growth inhibition was 7.34%. Under `CCc1nnc(NC(=O)c2cccc(C(=O)Nc3nnc(CC)s3)n2)s1` stands 9.58%; under `N=c1c2c(-c3ccccc3)c(-c3ccccc3)n(Cc3ccco3)c2ncn1Cc1ccco1`, 8.39%. In the case of `C=C(C)Cn1c(N2CCC(Cc3ccccc3)CC2)nc2c1c(=O)[nH]c(=O)n2C` it was -2.32%. In the case of `C(=C\c1ccccc1)/CN1CCN(c2ncnc3c2oc2ccccc23)CC1` it was -1.65%; in that of `CCn1cc(C(=O)O)c(=O)c2cc(OC)ccc21`, 19.6%; in that of `CCCOc1ccc(C2C(C(=O)c3ccc(C)o3)=C(O)C(=O)N2Cc2cccnc2)cc1` (stereo not drawn), 6.33%. With `Cc1cc(N2CCC(C)CC2)nc(-n2nc(C)cc2C)n1`, the growth inhibition is -4.79%. In the case of `COc1ccc(C)cc1NC(=O)CSc1nnc(COc2ccccc2)n1Cc1ccco1` it was 0.64%.

As for `O=C(Nc1nc2n(n1)C(c1ccc(Cl)cc1)CC(c1ccc(Cl)cc1)N2)c1ccco1` (stereo not drawn), the growth inhibition is 13% (active). As to `O=S(=O)(Nc1nc2ccccc2nc1N1CCN(c2ccccn2)CC1)c1ccc(Cl)cc1`, the growth inhibition is -0.89%. In the case of `CCOC(=O)c1cn(CC)c2cc(N3CCOCC3)c(F)cc2c1=O` it was 4.05% [at 50 µM]; in that of `O=C(Nc1nnc(-c2ccc(F)cc2)o1)c1ccco1`, 1.59%; in that of `O=C(COc1ccc2ccccc2c1Br)N1CCN(c2ccccn2)CC1`, -12.5%. Under `CCCOC(=O)c1ccc(Oc2cn[nH]c2-c2ccc(OCC)cc2O)cc1` stands 8.01%; under `C=C(C)COc1ccc(-c2n[nH]c(C)c2Oc2ccccc2OC)c(O)c1`, 0.02%. Under `CC(C)OCCCNc1ncnc2c1[nH]c1ccc(F)cc12` stands 9.62%; under `COc1ccc(OC)c(S(=O)(=O)n2cnc3cc(C)c(C)cc32)c1`, -5.06%.

On to `c1ccc(-c2nc(CSc3nnc(-c4cccs4)o3)cs2)cc1`, for which the growth inhibition is -5.14%. In the case of `CCOc1ccccc1N1CCN(C(=O)Nc2ccc(F)c(Cl)c2)CC1` it was -9.1%. In the case of `CCc1c(O)nc(SCC(=O)Nc2ccc(C)cc2)n(C2CCCCC2)c1=O` it was -10.1%. Under `Cc1cccc(NC(=O)c2cc(NC(=O)C3CCCCC3C(=O)O)ccc2N2CCCCC2)c1` (stereo not drawn) stands -4.25%; under `N#Cc1nc(Cc2cccc3ccccc23)oc1NCc1ccc(F)cc1`, 20% (active). For `COc1ccccc1N1CCN(C(=O)COc2ccc(C)cc2Br)CC1`, the growth inhibition is 12.1%. With `CCOc1ccc(NS(=O)(=O)c2ccc(SC)cc2)cc1`, the growth inhibition is 11.9%. Under `N#C/C(=C\c1cccs1)Sc1nc2ccccc2s1` stands -8.78%; under `CC1CCCCN1S(=O)(=O)c1ccc(C(=O)Nc2nnc(-c3cccs3)o2)cc1` (stereo not drawn), 2.23%. In the case of `O=C1c2ccccc2C(O)(Cc2ccccc2)N1C1CCCCC1` (stereo not drawn) it was -0.01%; in that of `CC(C)OCCCNc1ncnc2c1[nH]c1ccccc12`, 8.07%; in that of `Cc1ccc(Cl)cc1N1CCN(C(=O)c2ccc(NS(=O)(=O)c3c(C)noc3C)cc2)CC1`, -7.75%.

As to `Cc1cc(Nc2ccccc2)nc(-c2ccccc2O)n1`, the growth inhibition was -4.57%.

`CC(=Nc1ccc(O)cc1)c1sc2ccccc2c1O`: the growth inhibition is -1.71%. In the case of `O=C(Nc1ccccc1N1CCCCC1)c1cccs1` it was 1.03%; in that of `Cc1ccccc1S(=O)(=O)Cc1ccc(C(=O)N2CCN(c3cccc(C)c3C)CC2)o1`, 7.63%. Under `COc1cc(NS(=O)(=O)c2ccc(Br)cc2)c(OC)cc1NC(=O)c1ccco1` stands -12%. `CCCCCSc1nnc(-c2cc(Br)ccc2N)c(=O)[nH]1`: the growth inhibition is -4.38%.

In the case of `O=C(Nc1nc2ccccc2n1CCOc1ccc(Cl)cc1)c1ccco1`, the growth inhibition was 3.35%. As to `CCCCn1c(NC(=O)c2ccccc2)c(C#N)c2nc3ccccc3nc21`, the growth inhibition was -8.7%. For the compound `O=C(Nc1ccc2nc(-c3cccs3)[nH]c2c1)c1ccco1`, the growth inhibition was 15%.

With `c1ccc(N2CCN(c3ncnc4c3oc3ccccc34)CC2)cc1`, the growth inhibition is -9.68%. In the case of `CCn1c2ccccc2c2cc(NC(=O)c3ccco3)ccc21` it was -3.49%. `Cc1ccc(OCc2nc(C#N)c(N3CCN(Cc4ccccc4)CC3)o2)cc1`: the growth inhibition was -9.19%. Under `CSCCOC(=O)C1=C(C)NC(=O)CC1c1ccccc1Cl` (stereo not drawn) stands 3.74%. Turning to `Cc1ccc(C)n1-n1cnc2sc(-c3ccccc3)cc2c1=O`, the growth inhibition is -14.3%.

Turning to `CN(c1ccccc1C(=O)Nc1ccc(S(=O)(=O)N2CCCCC2)cc1)S(C)(=O)=O`, the growth inhibition is -1.44%. In the case of `O=C(OC1CCCCC1)c1ccc(NC(=O)c2ccco2)cc1` it was 2.7%; in that of `CCC(CC)c1nnc(NC(=O)c2c(-c3ccccc3)noc2C)s1`, 9.3%. As to `Cn1c(=O)c2c(SCc3cccnc3)nc(CC(C)(C)C)nc2n(C)c1=O`, the growth inhibition was 1.92%. In the case of `CCn1c(SC)nnc1-c1sc2cc(Cl)ccc2c1Cl` it was 2.34%; in that of `Cc1cccc(Nc2nc(-c3ccccn3)cs2)n1`, 4.37%. In the case of `CCCn1c(CNc2ccc(Br)cc2)nc2ccccc21`, the growth inhibition is 7.8%. As for `COc1ccccc1-c1cc(C(=O)NCc2ccc(F)cc2)no1`, the growth inhibition is -0.01%. Under `COc1cccc(N2CC(C(=O)Nc3ccc(C(=O)OC(C)C)cc3)CC2=O)c1` (stereo not drawn) stands 5.31%.

For the compound `CCOC(=O)C1CCCN(c2ncnc3c2cnn3-c2ccc(Cl)cc2)C1` (stereo not drawn), the growth inhibition is -11.7%.

Turning to `c1csc(-c2nc3nc4ccccc4nc3n2Cc2ccc3c(c2)OCO3)c1`, the growth inhibition was -7.29%. Under `Cc1ccc(-c2nnc3sc(CCc4ccccc4)nn23)cc1` stands 9.95%; under `Brc1cc(Br)c2ncnc(N3CCCCC3)c2c1`, 7.11%. Under `O/N=C(\c1ccc(Cl)cc1)c1cc2ccccc2o1` stands 8.62%.
